Measured values published in ChEMBL document CHEMBL4004830 (J Med Chem, 2017).

Legend:
MV4-11 [1] = test: Cell cycle arrest in human MV4-11 cells assessed as accumulation at G2/M phase at 5 times GI50 after 24 hrs by propidium iodide staining based flow cytometry (reference value: 18.11%); assay type: functional
Procedure, shortened: (§1)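 MV4-11 cells were treated with increasing concentrations for 24 h. Cells were then harvested, fixed and stained with propidium iodide before flow cytometric cell cycle analysis.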

NB-4 = test: Growth inhibition of human NB4 cells after 72 hrs by resazurin or MTT assay; assay type: functional; conditions: NB-4, 72 h
MV4-11 [2] = test: Cell cycle arrest in human MV4-11 cells assessed as accumulation at sub-G1 phase at 10 times GI50 after 24 hrs by propidium iodide staining based flow cytometry (reference value: 0.91%); assay type: functional; procedure, shortened: as §1
MV4-11 [3] = test: Cell cycle arrest in human MV4-11 cells assessed as accumulation at S phase at GI50 after 24 hrs by propidium iodide staining based flow cytometry (reference value: 21.97%); assay type: functional; procedure, shortened: as §1
MV4-11 [4] = test: Induction of apoptosis in human MV4-11 cells assessed as late apoptotic cells at 10 times GI50 after 24 hrs by annexin V/propidium iodide staining based flow cytometry (reference value: 4.87%); assay type: functional
[5] = Growth inhibition of human M229 cells after 72 hrs by resazurin or MTT assay; assay type: functional; conditions: M229, 72 h
[6] = Growth inhibition of human M238 cells after 72 hrs by resazurin or MTT assay; assay type: functional; conditions: M238, 72 h
MV4-11 [7] = test: Cell cycle arrest in human MV4-11 cells assessed as accumulation at G1 phase at 10 times GI50 after 24 hrs by propidium iodide staining based flow cytometry (reference value: 58.99%); assay type: functional; procedure, shortened: as §1
MV4-11 [8] = test: Growth inhibition of human MV4-11 cells after 72 hrs by resazurin assay; assay type: functional; conditions: MV4-11, 72 h
Procedure, shortened: (§2)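 72 h antiproliferation assay, resazurin read-out for MV4-11 and MTT read-out for MDA-MB-453; values from at least two replicates.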

MV4-11 [9] = test: Induction of apoptosis in human MV4-11 cells assessed as early apoptotic cells at 5 times GI50 after 24 hrs by annexin V/propidium iodide staining based flow cytometry (reference value: 2.01%); assay type: functional
PC-3 = test: Growth inhibition of human PC3 cells after 72 hrs by resazurin or MTT assay; assay type: functional; conditions: PC-3, 72 h
MV4-11 [10] = test: Induction of apoptosis in human MV4-11 cells assessed as early apoptotic cells at 10 times GI50 after 24 hrs by annexin V/propidium iodide staining based flow cytometry (reference value: 2.01%); assay type: functional
MV4-11 [11] = test: Cell cycle arrest in human MV4-11 cells assessed as accumulation at S phase at 10 times GI50 after 24 hrs by propidium iodide staining based flow cytometry (reference value: 21.97%); assay type: functional; procedure, shortened: as §1
MV4-11 [12] = test: Induction of apoptosis in human MV4-11 cells assessed as necrotic cells at 10 times GI50 after 24 hrs by annexin V/propidium iodide staining based flow cytometry (reference value: 0.06%); assay type: functional
MV4-11 [13] = test: Induction of apoptosis in human MV4-11 cells assessed as viable cells at 5 times GI50 after 24 hrs by annexin V/propidium iodide staining based flow cytometry (reference value: 93.05%); assay type: functional
MV4-11 [14] = test: Induction of apoptosis in human MV4-11 cells assessed as early apoptotic cells at GI50 after 24 hrs by annexin V/propidium iodide staining based flow cytometry (reference value: 2.01%); assay type: functional
MV4-11 [15] = test: Induction of apoptosis in human MV4-11 cells assessed as viable cells at GI50 after 24 hrs by annexin V/propidium iodide staining based flow cytometry (reference value: 93.05%); assay type: functional
MV4-11 [16] = test: Cell cycle arrest in human MV4-11 cells assessed as accumulation at sub-G1 phase at GI50 after 24 hrs by propidium iodide staining based flow cytometry (reference value: 0.91%); assay type: functional; procedure, shortened: as §1
A2780 = test: Growth inhibition of human A2780 cells after 72 hrs by resazurin or MTT assay; assay type: functional; conditions: A2780, 72 h
MV4-11 [17] = test: Induction of apoptosis in human MV4-11 cells assessed as necrotic cells at 5 times GI50 after 24 hrs by annexin V/propidium iodide staining based flow cytometry (reference value: 0.06%); assay type: functional
MV4-11 [18] = test: Induction of apoptosis in human MV4-11 cells assessed as necrotic cells at GI50 after 24 hrs by annexin V/propidium iodide staining based flow cytometry (reference value: 0.06%); assay type: functional
MV4-11 [19] = test: Induction of apoptosis in human MV4-11 cells assessed as late apoptotic cells at 5 times GI50 after 24 hrs by annexin V/propidium iodide staining based flow cytometry (reference value: 4.87%); assay type: functional
MV4-11 [20] = test: Induction of apoptosis in human MV4-11 cells assessed as late apoptotic cells at GI50 after 24 hrs by annexin V/propidium iodide staining based flow cytometry (reference value: 4.87%); assay type: functional
MV4-11 [21] = test: Cell cycle arrest in human MV4-11 cells assessed as accumulation at sub-G1 phase at 5 times GI50 after 24 hrs by propidium iodide staining based flow cytometry (reference value: 0.91%); assay type: functional; procedure, shortened: as §1
MCF7 = test: Growth inhibition of human MCF7 cells after 72 hrs by resazurin or MTT assay; assay type: functional; conditions: MCF7, 72 h
MV4-11 [22] = test: Cell cycle arrest in human MV4-11 cells assessed as accumulation at G1 phase at GI50 after 24 hrs by propidium iodide staining based flow cytometry (reference value: 58.99%); assay type: functional; procedure, shortened: as §1
MV4-11 [23] = test: Cell cycle arrest in human MV4-11 cells assessed as accumulation at G2/M phase at GI50 after 24 hrs by propidium iodide staining based flow cytometry (reference value: 18.11%); assay type: functional; procedure, shortened: as §1
DU-145 = test: Growth inhibition of human DU145 cells after 72 hrs by resazurin or MTT assay; assay type: functional; conditions: DU-145, 72 h
MDA-MB-453 = test: Growth inhibition of human MDA-MB-453 cells after 72 hrs by MTT assay; assay type: functional; conditions: MDA-MB-453, 72 h; procedure, shortened: as §2
MOLM-13 = test: Growth inhibition of human MOLM13 cells after 72 hrs by resazurin or MTT assay; assay type: functional; conditions: MOLM-13, 72 h
MV4-11 [24] = test: Cell cycle arrest in human MV4-11 cells assessed as accumulation at G1 phase at 5 times GI50 after 24 hrs by propidium iodide staining based flow cytometry (reference value: 58.99%); assay type: functional; procedure, shortened: as §1
[25] = Growth inhibition of human M249 cells after 72 hrs by resazurin or MTT assay; assay type: functional; conditions: M249, 72 h
[26] = Growth inhibition of human MRC5 cells after 72 hrs by resazurin or MTT assay; assay type: cell-based
[27] = Growth inhibition of nontransformed human BPH1 cells after 72 hrs by resazurin or MTT assay; assay type: cell-based; conditions: BPH-1 cells (nontransformed)
MV4-11 [28] = test: Induction of apoptosis in human MV4-11 cells assessed as viable cells at 10 times GI50 after 24 hrs by annexin V/propidium iodide staining based flow cytometry (reference value: 93.05%); assay type: functional
MV4-11 [29] = test: Cell cycle arrest in human MV4-11 cells assessed as accumulation at S phase at 5 times GI50 after 24 hrs by propidium iodide staining based flow cytometry (reference value: 21.97%); assay type: functional; procedure, shortened: as §1
LNCaP C4-2B = test: Growth inhibition of human C4-2B cells after 72 hrs by resazurin or MTT assay; assay type: functional
[30] = Growth inhibition of human M249R cells after 72 hrs by resazurin or MTT assay; assay type: functional; conditions: M249, 72 h

SMILES	Activity (MV4-11 [1])	GI50 (NB-4)	Activity (MV4-11 [2])	Activity (MV4-11 [3])	Activity (MV4-11 [4])	GI50 [5]	GI50 [6]	Activity (MV4-11 [7])	GI50 (MV4-11 [8])	Activity (MV4-11 [9])	GI50 (PC-3)	Activity (MV4-11 [10])	Activity (MV4-11 [11])	Activity (MV4-11 [12])	Activity (MV4-11 [13])	Activity (MV4-11 [14])	Activity (MV4-11 [15])	Activity (MV4-11 [16])	GI50 (A2780)	Activity (MV4-11 [17])	other results
Cc1nc(NC2CCCC2)sc1-c1ccnc(Nc2ccc(N3CCOCC3)cn2)n1	10.91%	681 nM	2.6%	17.77%	7.27%	150 nM	2200 nM	81.18%	209 nM	2.37%	150 nM	2.83%	10.53%	0.35%	90.43%	2.33%	92.71%	3.43%	58 nM	0.16%	Activity (MV4-11 [18]): 0.06%; Activity (MV4-11 [19]): 7.03%; Activity (MV4-11 [20]): 4.9%; Activity (MV4-11 [21]): 4.09%; GI50 (MCF7): 1890 nM; Activity (MV4-11 [22]): 63.57%; Activity (MV4-11 [23]): 15.3%; GI50 (DU-145): > 10000 nM; GI50 (MDA-MB-453): 3680 nM; GI50 (MOLM-13): 385 nM; Activity (MV4-11 [24]): 71.66%; GI50 [25]: 82 nM; GI50 at 72 h [26]: > 10000 nM; GI50 at 72 h [27]: > 10000 nM; Activity (MV4-11 [28]): 89.53%; Activity (MV4-11 [29]): 13.85%; GI50 (LNCaP C4-2B): > 10000 nM; GI50 [30]: 38 nM
CC(=O)c1c(C)c2cnc(Nc3ccc(N4CCNCC4)cn3)nc2n(C2CCCC2)c1=O [PALBOCICLIB]	4.13%	66 nM	1.72%	12.18%	7.65%	1220 nM	1970 nM	89.5%	50 nM	2.14%	71 nM	2.31%	4.67%	0.12%	90.49%	2.54%	90.99%	1.32%	32 nM	0.21%	Activity (MV4-11 [18]): 0.17%; Activity (MV4-11 [19]): 7.16%; Activity (MV4-11 [20]): 6.28%; Activity (MV4-11 [21]): 1.81%; GI50 (MCF7): 557 nM; Activity (MV4-11 [22]): 75.13%; Activity (MV4-11 [23]): 11.49%; GI50 (DU-145): 5790 nM; GI50 (MDA-MB-453): 326 nM; GI50 (MOLM-13): 62 nM; Activity (MV4-11 [24]): 88.99%; GI50 [25]: 1990 nM; GI50 at 72 h [26]: > 10000 nM; GI50 at 72 h [27]: 7440 nM; Activity (MV4-11 [28]): 89.91%; Activity (MV4-11 [29]): 5.07%; GI50 (LNCaP C4-2B): 4150 nM; GI50 [30]: 2960 nM
